SUMO HTRF inh: blocks human SUMOylation mediated by UBC9. HTRF SUMOylation assay, SAE1/SAE2 + UBC9, in vitro. inhibition, % at 35 µM. hit rate 0.36% among 290,000; in the data active = inhibition above about 50%, passing the limit was not always enough
Target sequence (P63279 whole entry, looked up): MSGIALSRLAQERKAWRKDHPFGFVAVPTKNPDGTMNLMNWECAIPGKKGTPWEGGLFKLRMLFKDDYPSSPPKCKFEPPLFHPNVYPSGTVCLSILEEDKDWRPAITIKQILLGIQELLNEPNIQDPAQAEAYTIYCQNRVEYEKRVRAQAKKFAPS
HKDC1 inh: inhibitors of human hexokinase HKDC1; hit rate 0.16% among 340,000; recombinant HKDC1, G6PDH/diaphorase resazurin coupled fluorescence; AID 493160; inhibition, % at 20 µM;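 active = inhibition above about 35% when tested at 20 µM, limit read from the data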
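Test system: Recombinant HKDC1 (HK5) hexokinase enzyme, produced in-house | Input: HKDC1 at 5 µg/mL | Buffer or medium: Tris pH 8.0 buffer with MgCl2, Tween-20, BSA, BME | Schedule: 90 min reaction incubation at room temperature, dark | Technique: Resazurin-to-resorufin fluorescence via G6PDH and diaphorase coupling, 525/613 nm | Controls: DMSO wells with and without enzyme mix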
GSTO1 counter: GSTO1 inhibition, counter-screen for RBBP9 inhibitors. inhibition, % at 5.96 µM. P78417. recombinant GSTO1, activity-based probe fluorescence polarization. hit rate 1.1% among 300,000;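 active = inhibition above the campaign mean inhibition plus 3 SD, cut at about 35% in these data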
Target sequence (P78417 whole entry, looked up): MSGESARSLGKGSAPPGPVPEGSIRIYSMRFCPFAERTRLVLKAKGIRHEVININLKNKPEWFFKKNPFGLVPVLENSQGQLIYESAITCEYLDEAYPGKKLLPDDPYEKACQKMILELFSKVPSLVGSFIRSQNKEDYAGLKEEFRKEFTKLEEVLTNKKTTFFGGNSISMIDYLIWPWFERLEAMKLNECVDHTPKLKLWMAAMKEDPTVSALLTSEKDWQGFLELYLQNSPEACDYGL
Apaf1 inhib: blocks human Apaf-1 apoptosome activity; O14727; reconstituted apoptosome caspase-3 activity, DEVD-Rh110 fluorescence; inhibition, % at 20 µM; hit rate 0.71% among 330,000; AID 489030; active = inhibition of at least 40% at 20 µM
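Assay system – apoptosome proteins · Medium – Hepes buffer, pH 7.5 · Also added – cytochrome c with DEVD-Rh110 · Timing – 30 min compound preincubation, 50 min activation, room temperature · Detection – Rh110 fluorescence, excitation 480 nm, emission 540 nm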
Redox H2O2 prof: compounds producing H2O2 with reducing agent – biochemical, NIH compound library profiling, artefact control for MLSCN library redox annotation, primary screen; DTT-dependent redox cycling H2O2, phenol red/HRP absorbance; 100% = 100 µM peroxide control, 0% = buffer; activation, % at 10 µM; hit rate 0.03% among 200,000; AID 878;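 active = activation of at least 50% relative to the plate's high and low controls in the primary single-dose screen; inactive = activation below 50%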;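 note: compound incubated with DTT at 0.8 mM final as the reducing agent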
GSTO1 inh conf: GSTO1 (human) inhibition, confirmation. shares compounds with GSTO1 counter. recombinant GSTO1, probe fluorescence polarization. inhibition, % at 5.96 µM. hit rate 54% among 2,400. AID 2176;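 active = inhibition above the primary screen's cutoff, its mean inhibition plus 3 SD, cut at about 35% in these data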;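 note: loss of polarization as inhibitors block binding of rhodamine sulfonate ester activity probe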
Apaf-1 inh conf: confirmation of Apaf-1 inhibitors; shares compounds with Apaf1 inhib; reconstituted apoptosome, caspase-3 DEVD-Rh110 fluorescence; inhibition, % at 20 µM; hit rate 25% among 1,800; AID 504614;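 active = mean inhibition of at least 40% at 20 µM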
Rh110 quench: interferes with Rh110 fluorescence, flagging false Apaf-1 inhibitors; shares compounds with Apaf1 inhib; activation (fluorescence interference), % at 20 µM; Rh110 fluorescence interference, quenched caspase reaction; AID 504615; 1,800 tested, under 10 active;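 active = signal rise of 40% or more at 20 µM, treated as a fluorescence artifact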
Fluor interf inh: counter-screen for Apaf-1 inhibitors: fluorescence interference, dose response; IC50, µM; shares compounds with Apaf1 inhib; AID 588538; 460 tested, under 10 active; fluorescence interference counterscreen, Apaf-1 assay format; call rule not given here
Large screens that a line does not name were inactive (follow-up assays come after a bar, where shown). In the library only some 1.4% were active in any assay of this set; here they are far more common.

Cc1[nH][nH]c(=O)c1C(c1c(C)[nH][nH]c1=O)c1cn(Cc2cccc3ccccc23)c2ccccc12	GSTO1 counter 55, Apaf1 inhib 95 | GSTO1 inh conf 41 | Apaf-1 inh conf 51 | Rh110 quench inactive | Fluor interf inh inactive
O=C(N(c1ccccc1)c1ccccc1)N(c1ccccc1)c1ccccc1	none (no result: Redox H2O2 prof)
Fc1ccccc1-c1csc(=Nc2cccnc2)n1CC1CCCO1 (configuration not stated)	none
CC1=NN(c2ccc(F)cc2)C(=O)C1C(c1cccc(O)c1)c1c(C)[nH]n(-c2ccc(F)cc2)c1=O (configuration not stated)	GSTO1 counter 58, Apaf1 inhib 91 | GSTO1 inh conf 36 | Apaf-1 inh conf inactive | Rh110 quench inactive
CCNC(=S)NS(=O)(=O)c1ccc(CC)cc1	none
CCOc1cc(/C=C2/C(=O)N(c3ccccc3)N=C2C)ccc1OC(=O)c1cccs1	GSTO1 counter 66, Apaf1 inhib 69 | GSTO1 inh conf inactive | Apaf-1 inh conf inactive | Rh110 quench inactive
COc1ccc(/C=C(\NC(=O)c2ccccc2)C(=O)N2CCCCC2)cc1OC	none (no result: Redox H2O2 prof)
N=C1/C(=C\c2ccc(-c3cc(Cl)cc(Cl)c3)o2)C(=O)N=C2SC=C(c3ccccc3)N12	none
Nc1c(N2CCCC2)cc(Cl)c2nonc12	GSTO1 counter 95, Apaf1 inhib 96 (no result: SUMO HTRF inh) | GSTO1 inh conf 49 | Apaf-1 inh conf 75 | Rh110 quench inactive | Fluor interf inh inactive
COc1cccc(C(=O)N2CCC(n3nccc3NC(=O)C(OC)c3ccccc3)CC2)c1 (configuration not stated)	none (no result: Redox H2O2 prof)
Cc1ccc(N2C(=O)N(CC(=O)Nc3c(C)cc(C)cc3Cl)C(=O)C2C)cc1 (configuration not stated)	none (no result: SUMO HTRF inh, Redox H2O2 prof)
N#Cc1c(N2CCCC(O)C2)nc(N)c2c(N)nc3c(c12)CC(=O)N3C12CC3CC(CC(C3)C1)C2 (configuration not stated)	SUMO HTRF inh 99, GSTO1 counter 79, Apaf1 inhib 98 | GSTO1 inh conf 88 | Apaf-1 inh conf 44 | Rh110 quench inactive | Fluor interf inh inactive
CCOC(=O)c1c(NC(=O)c2ccco2)n(C2CCCCC2)c2nc3ccccc3nc12	GSTO1 counter 62, Apaf1 inhib 88 | GSTO1 inh conf 86 | Apaf-1 inh conf inactive | Rh110 quench inactive
CC(C)(C)c1ccc(S(=O)(=O)/N=C2\C=C(NS(=O)(=O)c3ccccc3)C(=O)c3ccccc32)cc1	GSTO1 counter 71, Apaf1 inhib 46 (no result: Redox H2O2 prof) | GSTO1 inh conf 67 | Apaf-1 inh conf 53 | Rh110 quench inactive | Fluor interf inh inactive
CCCCn1c(N)c(N(CC(C)C)C(=O)c2ccc(OC)c(S(=O)(=O)N3CCOCC3)c2)c(=O)[nH]c1=O	none (no result: SUMO HTRF inh, GSTO1 counter, Apaf1 inhib, Redox H2O2 prof)
COc1ccc(/C=C2/C(=O)N(c3ccccc3)N=C2C)cc1	GSTO1 counter 47, Apaf1 inhib 96 (no result: SUMO HTRF inh, Redox H2O2 prof) | GSTO1 inh conf inactive | Apaf-1 inh conf inactive | Rh110 quench inactive
C=CCn1c(N)c(C(=O)NCC2CCCO2)c2nc3ccccc3nc21 (configuration not stated)	SUMO HTRF inh 95, GSTO1 counter 80, Apaf1 inhib 78 | GSTO1 inh conf inactive | Apaf-1 inh conf inactive | Rh110 quench inactive
CCOC(=O)C1CCN(C2=C(NS(=O)(=O)c3ccc(Br)cc3)C(=O)c3ccccc3C2=O)CC1	GSTO1 counter 45, Apaf1 inhib 68 (no result: Redox H2O2 prof) | GSTO1 inh conf inactive | Apaf-1 inh conf inactive | Rh110 quench inactive
COc1ccc(CCNC(=O)c2cc(CC(C)C)on2)cc1OC	none
CC1=NN(c2ccccc2)C(=O)/C1=C/c1cccc(C)c1	GSTO1 counter 59, Apaf1 inhib 96 (no result: Redox H2O2 prof) | GSTO1 inh conf inactive | Apaf-1 inh conf inactive | Rh110 quench inactive
O=C(c1ccc(Cl)cc1)[C@@H]1[C@@H]2C(=O)N(c3ccc(Cl)cc3)C(=O)[C@@H]2C2c3ccccc3C=NN21 (some centres not stated)	none
Cc1cccc(NCc2cc(Cl)ccc2O)n1	none
